Screening data: PubChem BioAssay, The Scripps Research Institute Molecular Screening Center
Hits are enriched below; roughly 2.4% of the tested compounds scored in any of these assays.
HTR5A inv ag: counter-screen for OPRM1-OPRD1 inverse agonists: human HTR5A inverse agonism; P47898; HTR5A cell line, luminescence; inhibition, % at 9.3 µM; hit rate 0.083% among 340,000; AID 504634; in the data active = inhibition mostly above about 23%, no sharp cut-off; inactive = mostly below about 18%;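 also: 0% = cells with DMSO and 100% = no-cell wells with DMSO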
HTR5A ag: HTR5A agonism, opioid heterodimer counter-screen. hit rate 0.61% among 340,000. activation, % at 9.3 µM. P47898. HTR5A agonist assay, luminescence, cell-based; in the data active = activation mostly above about 9.5%, no sharp cut-off; inactive = mostly below about 7.6%;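 also: 0% = cells with vehicle only and 100% = reference agonist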
MC4R antagonist: human MC4R antagonism in cAMP assay. AID 540295. MC4R-expressing cells, MTII-stimulated cAMP, LANCE TR-FRET. inhibition, % at 6.5 µM. hit rate 0.48% among 360,000;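 active = inhibition above its plate's cutoff, the mean of tested wells on that plate plus 3 SD, cut at about 29% in these data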;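 also: 0% = Melanotan II alone and 100% = Melanotan II plus saturating MCL0020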
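Material – human MC4R-expressing U2OS cells · Repeats – no replicates · Detection – TR-FRET with Eu-cAMP and labeled anti-cAMP, 671 nm · Times – compound 30 min, challenge 1 h, detection 1 h · Compound – single nominal compound dose of 6.5 µM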
OPRM1-OPRD1 ag: agonists of human mu-delta opioid receptor heterodimerization. P35372+P41143. cells, OPRM1-OPRD1 heterodimerization, luminescence. activation, % at 9.3 µM. hit rate 0.3% among 340,000. AID 504326; in the data active = activation above about 18%;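 also: 0% = vehicle-treated cells and 100% = reference agonist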
Target sequence (P35372 whole entry, looked up): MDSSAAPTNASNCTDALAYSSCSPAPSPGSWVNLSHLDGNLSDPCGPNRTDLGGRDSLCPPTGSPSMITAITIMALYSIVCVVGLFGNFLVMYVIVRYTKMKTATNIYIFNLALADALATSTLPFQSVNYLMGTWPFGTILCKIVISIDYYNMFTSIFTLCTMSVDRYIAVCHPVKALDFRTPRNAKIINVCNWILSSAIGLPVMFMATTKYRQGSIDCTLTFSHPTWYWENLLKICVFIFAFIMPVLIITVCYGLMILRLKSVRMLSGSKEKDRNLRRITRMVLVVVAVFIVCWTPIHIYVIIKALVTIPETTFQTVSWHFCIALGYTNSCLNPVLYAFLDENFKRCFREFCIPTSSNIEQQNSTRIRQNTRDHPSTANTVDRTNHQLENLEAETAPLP
Target sequence (P41143 whole entry, looked up): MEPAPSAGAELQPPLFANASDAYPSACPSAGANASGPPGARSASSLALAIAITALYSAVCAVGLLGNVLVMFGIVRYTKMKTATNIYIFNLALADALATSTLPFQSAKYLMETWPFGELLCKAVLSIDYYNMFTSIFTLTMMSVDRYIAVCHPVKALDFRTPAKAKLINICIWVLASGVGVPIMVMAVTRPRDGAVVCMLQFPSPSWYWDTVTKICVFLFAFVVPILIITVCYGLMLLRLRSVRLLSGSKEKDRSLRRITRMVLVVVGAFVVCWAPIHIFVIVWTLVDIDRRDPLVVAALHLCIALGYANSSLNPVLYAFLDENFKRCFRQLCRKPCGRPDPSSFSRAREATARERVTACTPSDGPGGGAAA
MC4R ag barr: activates human MC4R beta-arrestin recruitment; P32245; U2OS MC4R beta-arrestin complementation, luminescence; percent of melanotan II response, DMSO zero; activation, % at 8.9 µM; hit rate 0.98% among 360,000;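 active = activation above a per-plate cutoff, the mean activation of sample wells on that plate plus 3 SD, cut at about 8% in these data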
OPRM1-OPRD1 inv: mu-delta opioid heterodimer inverse agonism; P35372+P41143; cell-based MOR-DOR heterodimer luminescence; inhibition, % at 9.3 µM; hit rate 0.21% among 340,000; in the data active = inhibition above about 22%, passing the limit was not always enough;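 also: 0% = cells with DMSO and 100% = wells without cells with DMSO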
MC4R barr conf: human MC4R beta-arrestin agonism confirmation. shares compounds with MC4R ag barr. activation, % at 8.9 µM. hit rate 31% among 2,400. U2OS MC4R beta-arrestin recruitment, luminescence; scaled DMSO 0%, Melanotan II 100%;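 active = mean activation across replicates above the hit cutoff set in the earlier primary screen, cut at about 8% in these data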
MOR-DOR barr ag: counter-screen for MC4R agonists: agonists of mu-delta opioid heterodimer | shares compounds with MC4R ag barr | AID 602194 | U2OS PathHunter beta-arrestin, beta-gal luminescence; percent of deltorphin B response, DMSO zero | activation, % at 9.2 µM | hit rate 5.8% among 2,400;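 active = mean activation across replicates exceeds the hit threshold derived in the earlier primary screen, cut at about 18% in these data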;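 also: 100% = deltorphin B at 0.9 µM final and 0% = DMSO alone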
* hit, by the source's call; . = no result given.

SMILES | HTR5A inv ag | HTR5A ag | MC4R antagonist | OPRM1-OPRD1 ag | MC4R ag barr | OPRM1-OPRD1 inv | MC4R barr conf | MOR-DOR barr ag
Cc1ccc(C(=O)Nc2ccc(N3CCOCC3)c3nonc23)cc1[N+](=O)[O-] | -25 | 5 | -11 | 6 | 11* | -35 | -1 | 3
Cc1ccccc1C(=O)N[C@H](C(=O)Nc1ccc(Cl)c(Cl)c1)C(C)C | -1 | 0 | 7 | 6 | 17* | -35 | -1 | 4
CCC(C(=O)Nc1ccc2c(c1)OCCO2)n1c(=O)[nH]c2ccccc2c1=O (stereo unspecified) | -3 | 2 | 21 | 0 | 0 | 0 | . | .
CCc1cccc(NC(=O)Cn2c(=O)c3cccn3c3ccccc32)c1 | -13 | 1 | -3 | 13 | 11* | -71 | 5 | 8
Cc1cccc(NC(=O)CSCC(=O)Nc2sccc2C#N)c1 | 3 | 2 | -2 | -1 | -2 | 6 | . | .
COc1ccccc1N1CCN(C(=O)C2CCN(S(=O)(=O)c3ccccc3F)CC2)CC1 | -16 | 6 | 3 | -3 | 1 | 10 | . | .
CC(C)Oc1ccc(C(CCNCc2ccc(O)cc2)c2ccccc2)cc1 (stereo unspecified) | -21 | 6 | 2 | 8 | 12* | -38 | 24* | 24*
NNc1nc(-c2ccccc2Cl)nc2sc3c(c12)CCCC3 | -17 | 0 | 9 | -4 | -1 | 20 | . | .
CN(C)CCN(C)Cc1ccccc1Sc1cccc2ccccc12 | -9 | 4 | -1 | 1 | 0 | -8 | . | .
Cc1ccc(C)c(N2CCN(S(=O)(=O)c3ccc4[nH]c(=O)ccc4c3)CC2)c1 | -13 | 3 | 3 | 14 | 17* | -78 | 8 | 11
COc1ccc(Nc2nc(-c3cc4cccc(OC)c4oc3=O)cs2)cc1 | 15 | -1 | -3 | -1 | 20* | 5 | 5 | 5
CC(=O)Nc1ccc(S(=O)(=O)N2C(C)CCCC2C)cc1 (stereo unspecified) | 7 | -2 | 6 | -4 | 0 | 18 | . | .
OC1CCN(c2cc(-c3ccccc3)nc3cc(-c4ccc(F)cc4)nn23)CC1 | -3 | 1 | 2 | -2 | 0 | 9 | . | .
Nc1c2nc(-c3ccccc3)[nH]c(=O)c2nc(=O)n1-c1ccccc1 | -10 | 4 | 13 | 7 | 15* | -36 | 6 | 7
CSc1ccc(S(=O)(=O)NC2CC3CCC2C3)cc1 (stereo unspecified) | 18 | 1 | -1 | 2 | -2 | -8 | . | .
Oc1ccc2c(c1)c1c3n2CCNC3CCC1 (stereo unspecified) | -2 | 1 | 3 | 0 | -2 | -2 | . | .
O=C(O)c1cc(-c2ccc(-c3c(-c4ccc5c(c4)OCO5)noc3-c3ccsc3)cc2)nc2ccccc12 | -24 | 8 | -6 | -2 | -2 | 14 | . | .
O=C(NCCC1=CCCCC1)c1cc(S(=O)(=O)N2CCOCC2)c(Cl)cc1Cl | -27 | 3 | 5 | 4 | 10* | -22 | 0 | 5
O=S(=O)(Nc1ccc(-n2cccc2)cc1)c1ccc(Cl)c(Cl)c1 | -18 | 4 | -4 | 3 | 6 | -14 | . | .
Cc1ccc2c(c1)N(CC(=O)NCCC1=CCCCC1)C(=O)c1cccnc1O2 | 7 | -3 | 8 | -1 | 0 | 4 | . | .
COc1cc(/C=N/Nc2ccccc2[N+](=O)[O-])cc(OC)c1O | -9 | 3 | -12 | 4 | 10.0* | -19 | -4 | 6
COc1cccc(-c2cnc3c(NC(C)=O)cc(-c4ccc(OC)c(OC)c4)cn23)c1 | . | . | 7 | . | 7 | . | . | .
C=CCn1c(SCC(=O)Nc2ccccc2C)nc2sc(C)c(C)c2c1=O | -20 | 1 | -3 | 3 | 24* | -16 | 0 | 6
Cn1c(COc2ccccc2O)[n+](C)c2ccccc21 | -21 | 6 | -2 | -3 | 0 | 15 | . | .
O=C(OCC(O)C(O)C(O)C(SCc1ccccc1)SCc1ccccc1)c1ccccc1 (stereo unspecified) | -11 | 3 | 6 | 10 | 17* | -50 | 14* | 11
SMILES | HTR5A inv ag | HTR5A ag | MC4R antagonist | OPRM1-OPRD1 ag | MC4R ag barr | OPRM1-OPRD1 inv | MC4R barr conf | MOR-DOR barr ag
Cc1cc(C(C)(C)C)cc(C)c1Cn1c2[n+](c3ccc(C(F)(F)F)cc31)CCCCC2 | -28 | 11* | 2 | 0 | 17* | 2 | 15* | 7
C[C@@H]1ON(C)[C@H]2C[C@H]3c4[nH]c5ccccc5c4CCN3C[C@@H]12 | . | . | 3 | . | 2 | . | . | .
Cc1ccc(-c2cc(C(=O)OCC(=O)N(C)c3c(N)n(Cc4ccccc4)c(=O)[nH]c3=O)c3ccccc3n2)o1 | 13 | 1 | 2 | -4 | -2 | 17 | . | .
COC(=O)CSc1nc2ccc(NC(=O)c3ccccc3C(=O)N3CCOCC3)cc2s1 | 1 | 0 | 14 | -1 | -3 | 7 | . | .
FC(F)(F)c1cccc(Cn2c3[n+](c4ccc(C(F)(F)F)cc42)CCCCC3)c1 | 3 | -1 | 14 | -1 | 0 | 6 | . | .
Cc1ccc(C(C)C)c(OCCCNCc2cccnc2)c1 | -10 | 4 | 6 | 0 | 0 | -3 | . | .
CCOC(=O)c1c(N)sc(C(O)(C(F)(F)F)C(F)(F)F)c1-c1ccc(F)cc1 | -32 | 11 | 2 | 11 | 11* | -57 | 5 | 8
COc1ccc(NC(=O)CN(C)C(=O)CCc2ccccc2)cc1 | 14 | -5 | -1 | 0 | -1 | 0 | . | .
CC(C)(C)OC(=O)N[C@H](/C=C/c1ccccc1)C(=O)OC(C)(C)C | -18 | -2 | 7 | 3 | 3 | -17 | . | .
CN(C(=O)OC(C)(C)C)c1ccc(-c2nc3ccccc3s2)cc1 | -16 | 3 | 0 | 2 | 0 | -14 | . | .
Clc1ccc(Cn2ncc3c(N4CCN(c5ccccc5)CC4)ncnc32)cc1 | . | . | 25 | . | 11* | . | 17* | 12
CC(=O)c1c(C)[nH]c(C(=O)OCC(=O)Nc2ccccc2Cl)c1C | -16 | 6 | 12 | 1 | -2 | -6 | . | .
C=CCn1c(SCC(=O)NC(=O)NCc2ccco2)nc2sc(CC)cc2c1=O | -7 | 6 | -6 | -1 | 12* | 8 | 2 | 3
O=C(COc1ccc2ccccc2c1Br)Nc1ncn[nH]1 | -1 | 2 | 12 | 7 | 13* | -35 | 1 | 2
C=CCOc1ccc(/C=C/C(=O)OCC(=O)NCc2cccc(OC)c2)cc1 | 3 | 10 | 3 | -3 | 28* | 12 | 2 | 5
Cc1ccc(NC(=O)/C(C#N)=C/c2ccc(C)s2)c(C)c1 | 0 | 2 | 10 | 7 | 18* | -41 | 1 | 4
